This experiment can be described thus: off-target radioligand displacement across receptor panel, profiling panel, selectivity assay, biochemical, Ricerca panel (AID 623932). The note with it: Ricerca radioligand binding panel, % inhibition, at 10 µM, stronger effect = higher value. Summed up:
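System – panel of radioligand binding assays across multiple targets · Benchmarks – reference standards in each assay · Read-out basis – % loss of selective radioligand binding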

Activity calls are given as the source filed them.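 Rule for the calls: active = at one tested dose, specific binding or response inhibited over 50%; inactive = the rest.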

Results on one compound are retold here after PubChem BioAssay AID623932 (Vanderbilt High Throughput Screening Facility, 2012).

The term inhibition denotes the change of the read-out against control, counted positive when it falls. On to `Cc1cc(NC(=O)Nc2ccc(F)c(F)c2)n(-c2ccccc2)n1`, for which the inhibition was 60% (inactive). The inhibition (NMDA binding inhibition) was 21%. Moreover, the inhibition (measured here: 5-HT2B binding inhibition) came out at 46%. Besides, the inhibition (measured here: DAT binding inhibition) turned out to be 12%. The same compound came in with an inhibition (measured here: GABA-A flunitrazepam binding inhibition) of 24%. This compound also returned an inhibition (measured here: GABA-A muscimol binding inhibition) of 49%. Where the note is “measured here: NET binding inhibition”, this compound gave an inhibition of 15%. The same compound showed an inhibition (measured here: NPY Y1 binding inhibition) of 24%. Besides, the inhibition (measured here: P2X binding inhibition) stood at 16%. Besides, the inhibition (measured here: dopamine D2S binding inhibition) is 16%. Where the note is “measured here: hERG binding inhibition”, the inhibition turned out to be 10%. Besides, the inhibition (measured here: imidazoline I2 binding inhibition) was 20%. The same compound registered an inhibition (measured here: mu opioid binding inhibition) of 21%.
